# Results from ChEMBL document CHEMBL1148007, “Synthesis of new S-derivatives of clubbed triazolyl thiazole as anti-Mycobacterium tuberculosis agents” (Bioorg Med Chem, 2007).
# Columns and labels:
# Salmonella typhi = assay: Antibacterial activity against Salmonella typhi at 50 to 100 uM after 24 hrs by well diffusion method; type: functional, Salmonella enterica subsp. enterica serovar Typhi; set-up: unit not given here
# In short: (§1)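 Nutrient agar plates with 10 mm wells cut by cork borer; 24-h subcultured bacteria swabbed on. Compounds dissolved in chloroform, 50 to 100 μM added to wells, gentamycin as standard. Incubated 24 h at 24–28 °C; inhibition zone diameter measured and converted to percent inhibition.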
# [1] = Cytotoxicity against Vero-C1008 cells at 6.25 to 50 ug/mL by neutral red uptake assay; type: cell-based; conditions: chlorocebus sabaeus
# In short: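 Vero-C-1008 cells exposed to 6.25 to 50 μg/mL compound; viability read by neutral red uptake.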
# Escherichia coli = assay: Antibacterial activity against Escherichia coli at 50 to 100 uM after 24 hrs by well diffusion method; type: functional; in short: as §1
# Pseudomonas aeruginosa = assay: Antibacterial activity against Pseudomonas aeruginosa at 50 to 100 uM after 24 hrs by well diffusion method; type: functional; in short: as §1
# Staphylococcus aureus = assay: Antibacterial activity against Staphylococcus aureus at 50 to 100 uM after 24 hrs by well diffusion method; type: functional; in short: as §1
# [2] = test system: Mycobacterium tuberculosis; assay: Antitubercular activity against Mycobacterium tuberculosis H37Rv by MABA assay; type: functional
# In short: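 Actives re-tested at lower concentrations against H37Rv (ATCC 27294) in BACTEC 12B medium by Microplate Alamar Blue Assay. MIC taken as lowest concentration giving […] fluorescence reduction versus controls; rifampin reference.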
Compound,Inhibition (Salmonella typhi),Activity [1],inhibition zone (Escherichia coli),inhibition zone (Pseudomonas aeruginosa),inhibition zone (Staphylococcus aureus),MIC [2],inhibition (Salmonella typhi; Salmonella enterica subsp. enterica serovar Typhi),inhibition (Escherichia coli),inhibition (Pseudomonas aeruginosa),inhibition (Staphylococcus aureus)
CC(=O)NNC(=O)CSc1nnc(Cc2csc(NCCC(=O)O)n2)n1NC(=O)c1cccc([N+](=O)[O-])c1,14,Non-toxic,14 mm,10 mm,24 mm,< 6.25 µg/mL,–,–,–,–
Nn1c(S)nnc1Cc1csc(NC(=O)CCl)n1,12,Non-toxic,14 mm,17 mm,18 mm,–,–,–,–,–
O=C(CSc1nnc(Cc2csc(NC(=O)c3ccccc3)n2)n1NC(=O)c1cccc([N+](=O)[O-])c1)NNC(=O)c1ccccc1,12,Non-toxic,14 mm,12 mm,18 mm,< 6.25 µg/mL,–,–,–,–
CC(=O)Nc1nc(Cc2nnc(SCC(=O)NNC(=O)CCl)n2NC(=O)c2cccc([N+](=O)[O-])c2)cs1,14,Non-toxic,18 mm,18 mm,12 mm,< 6.25 µg/mL,–,–,–,–
Nn1c(S)nnc1Cc1csc(NCCC(=O)O)n1,16,Non-toxic,20 mm,22 mm,25 mm,< 6.25 µg/mL,–,–,–,–
CC(=O)NNC(=O)CSc1nnc(Cc2csc(NCCC(=O)O)n2)n1NC(=O)c1ccc(Cl)cc1,18,Non-toxic,26 mm,21 mm,20 mm,< 6.25 µg/mL,–,–,–,–
COC(=O)CSc1nnc(Cc2csc(NCCC(=O)O)n2)n1NC(=O)c1ccc(Cl)cc1,18,Non-toxic,22 mm,24 mm,26 mm,< 6.25 µg/mL,–,–,–,–
COC(=O)CSc1nnc(Cc2csc(NC(C)=O)n2)n1NC(=O)c1cccc([N+](=O)[O-])c1,18,Non-toxic,20 mm,22 mm,24 mm,< 6.25 µg/mL,–,–,–,–
CC(=O)Nc1nc(Cc2nnc(SCC(=O)NNC(=O)CCl)n2NC(=O)c2ccc(Cl)cc2)cs1,20,Non-toxic,18 mm,20 mm,25 mm,< 6.25 µg/mL,–,–,–,–
Nn1c(S)nnc1CSc1nnc(Cc2csc(NC(=O)c3ccccc3)n2)n1NC(=O)c1ccc(Cl)cc1,19,Non-toxic,20 mm,19 mm,26 mm,< 6.25 µg/mL,–,–,–,–
CC(=O)Nc1nc(Cc2nnc(SCSc3nnc(Cc4csc(NC(C)=O)n4)n3NC(=O)c3ccc(Cl)cc3)n2NC(=O)c2ccc(Cl)cc2)cs1,17,Non-toxic,24 mm,21 mm,24 mm,< 6.25 µg/mL,–,–,–,–
CC(=O)NNC(=O)CSc1nnc(Cc2csc(NC(=O)CCl)n2)n1NC(=O)c1ccc(Cl)cc1,22,Non-toxic,24 mm,21 mm,25 mm,< 6.25 µg/mL,–,–,–,–
CC(=O)Nc1nc(Cc2nnc(SCc3nnc(S)n3N)n2NC(=O)c2cccc([N+](=O)[O-])c2)cs1,18,Non-toxic,21 mm,13 mm,18 mm,< 6.25 µg/mL,–,–,–,–
CC(=O)NNC(=O)CSc1nnc(Cc2csc(NC(C)=O)n2)n1NC(=O)c1cccc([N+](=O)[O-])c1,29,Non-toxic,30 mm,34 mm,33 mm,< 6.25 µg/mL,–,–,–,–
COC(=O)CSc1nnc(Cc2csc(NC(=O)CCl)n2)n1NC(=O)c1ccc(Cl)cc1,12,Non-toxic,10 mm,16 mm,18 mm,< 6.25 µg/mL,–,–,–,–
CC(=O)NNC(=O)CSc1nnc(Cc2csc(NC(=O)c3ccccc3)n2)n1NC(=O)c1cccc([N+](=O)[O-])c1,12,Non-toxic,14 mm,18 mm,20 mm,< 6.25 µg/mL,–,–,–,–
Nn1c(S)nnc1CSc1nnc(Cc2csc(NC(=O)CCl)n2)n1NC(=O)c1cccc([N+](=O)[O-])c1,21,Non-toxic,18 mm,26 mm,20 mm,< 6.25 µg/mL,–,–,–,–
O=C(CSc1nnc(Cc2csc(NC(=O)c3ccccc3)n2)n1NC(=O)c1ccc(Cl)cc1)NNC(=O)c1ccccc1,18,Non-toxic,18 mm,24 mm,19 mm,< 6.25 µg/mL,–,–,–,–

Compound,Inhibition (Salmonella typhi),Activity [1],inhibition zone (Escherichia coli),inhibition zone (Pseudomonas aeruginosa),inhibition zone (Staphylococcus aureus),MIC [2],inhibition (Salmonella typhi; Salmonella enterica subsp. enterica serovar Typhi),inhibition (Escherichia coli),inhibition (Pseudomonas aeruginosa),inhibition (Staphylococcus aureus)
CC(=O)Nc1nc(Cc2nnc(SCC(=O)NNC(=O)c3ccccc3)n2NC(=O)c2cccc([N+](=O)[O-])c2)cs1,27,Non-toxic,30 mm,30 mm,32 mm,< 6.25 µg/mL,–,–,–,–
CC(=O)NNC(=O)CSc1nnc(Cc2csc(NC(C)=O)n2)n1NC(=O)c1ccc(Cl)cc1,23,Non-toxic,20 mm,19 mm,27 mm,< 6.25 µg/mL,–,–,–,–
COC(=O)CSc1nnc(Cc2csc(NC(=O)CCl)n2)n1NC(=O)c1cccc([N+](=O)[O-])c1,20,Non-toxic,20 mm,24 mm,26 mm,< 6.25 µg/mL,–,–,–,–
NNC(=O)CSc1nnc(Cc2csc(NCCC(=O)O)n2)n1NC(=O)c1cccc([N+](=O)[O-])c1,21,Non-toxic,16 mm,28 mm,24 mm,< 6.25 µg/mL,–,–,–,–
NNC(=O)CSc1nnc(Cc2csc(NCCC(=O)O)n2)n1NC(=O)c1ccc(Cl)cc1,22,Non-toxic,18 mm,26 mm,23 mm,< 6.25 µg/mL,–,–,–,–
CO[C@H]1/C=C/O[C@@]2(C)Oc3c(C)c(O)c4c(O)c(c(/C=N/N5CCN(C)CC5)c(O)c4c3C2=O)NC(=O)/C(C)=C\C=C\[C@H](C)[C@H](O)[C@@H](C)[C@@H](O)[C@@H](C)[C@H](OC(C)=O)[C@@H]1C [RIFAMPIN],–,–,–,–,–,0.015 µg/mL,–,–,–,–
O=C(Nc1nc(Cc2nnc(SCSc3nnc(Cc4csc(NC(=O)c5ccccc5)n4)n3NC(=O)c3ccc(Cl)cc3)n2NC(=O)c2ccc(Cl)cc2)cs1)c1ccccc1,12,Non-toxic,20 mm,27 mm,29 mm,< 6.25 µg/mL,–,–,–,–
CC(=O)Nc1nc(Cc2nnc(SCC(=O)NNC(=O)c3ccccc3)n2NC(=O)c2ccc(Cl)cc2)cs1,17,Non-toxic,20 mm,22 mm,28 mm,< 6.25 µg/mL,–,–,–,–
O=C(O)CCNc1nc(Cc2nnc(SCC(=O)NNC(=O)c3ccccc3)n2NC(=O)c2cccc([N+](=O)[O-])c2)cs1,14,Non-toxic,10 mm,10 mm,12 mm,< 6.25 µg/mL,–,–,–,–
O=C(CCl)NNC(=O)CSc1nnc(Cc2csc(NC(=O)c3ccccc3)n2)n1NC(=O)c1ccc(Cl)cc1,22,Non-toxic,19 mm,23 mm,26 mm,< 6.25 µg/mL,–,–,–,–
O=C(O)CCNc1nc(Cc2nnc(SCC(=O)NNC(=O)c3ccccc3)n2NC(=O)c2ccc(Cl)cc2)cs1,23,Non-toxic,19 mm,25 mm,18 mm,< 6.25 µg/mL,–,–,–,–
COC(=O)CSc1nnc(Cc2csc(NCCC(=O)O)n2)n1NC(=O)c1cccc([N+](=O)[O-])c1,20,Non-toxic,–,22 mm,22 mm,< 6.25 µg/mL,–,–,–,–
O=C(CSc1nnc(Cc2csc(NC(=O)CCl)n2)n1NC(=O)c1cccc([N+](=O)[O-])c1)NNC(=O)c1ccccc1,18,Non-toxic,10 mm,18 mm,21 mm,< 6.25 µg/mL,–,–,–,–
CC(=O)Nc1nc(Cc2nnc(SCc3nnc(S)n3N)n2NC(=O)c2ccc(Cl)cc2)cs1,18,Non-toxic,23 mm,21 mm,28 mm,< 6.25 µg/mL,–,–,–,–
CC(=O)NNC(=O)CSc1nnc(Cc2csc(NC(=O)c3ccccc3)n2)n1NC(=O)c1ccc(Cl)cc1,19,Non-toxic,21 mm,24 mm,26 mm,< 6.25 µg/mL,–,–,–,–
O=C(CCl)NNC(=O)CSc1nnc(Cc2csc(NC(=O)CCl)n2)n1NC(=O)c1ccc(Cl)cc1,–,Non-toxic,18 mm,–,24 mm,< 6.25 µg/mL,–,–,–,–
O=C(O)CCNc1nc(Cc2nnc(SCC(=O)NNC(=O)CCl)n2NC(=O)c2ccc(Cl)cc2)cs1,–,Non-toxic,–,–,–,< 6.25 µg/mL,–,–,–,–
GENTAMICIN,–,–,–,–,–,–,30%,31%,35%,34%
